IC50, Ratio IC50 and inhibition data for nine compounds are collected here from ChEMBL document CHEMBL4033657, “N-Aryl-N'-ethyleneaminothioureas effectively inhibit acetylcholinesterase 1 from disease-transmitting mosquitoes” (Eur J Med Chem, 2017).

By IC50 is commonly meant the midpoint of a concentration-inhibition curve. Usually inhibition stands for how much of the control response was suppressed.

Experiment [1] addresses Acetylcholinesterase (Anopheles gambiae, UniProt Q869C3, G122S). Briefly: Inhibition of recombinant full length Anopheles gambiae AChE1 G122S mutant expressed in baculovirus-infected Sf9 insect cells using acetylthiocholine iodide as substrate measured over 60 secs by Ellman's method. A general note: In Ellman's method for cholinesterases, released thiocholine reacts with DTNB.

Experiment [2] addresses Acetylcholinesterase (Anopheles gambiae, UniProt Q869C3). Kind of experiment: (§1) Inhibition of recombinant full length Anopheles gambiae AChE1 expressed in baculovirus-infected Sf9 insect cells using acetylthiocholine iodide as substrate measured over 60 secs by Ellman's method.
Experiment [3] has as its target Acetylcholinesterase (Homo sapiens, UniProt P22303). Briefly: Inhibition of recombinant human AChE expressed in HEK293F cells using acetylthiocholine iodide as substrate measured over 60 secs by Ellman's method. Details: species or system HEK293.
Experiment [4] is described as follows: (§2) Inhibition of recombinant full length Aedes aegypti AChE1 expressed in baculovirus-infected Sf9 insect cells using acetylthiocholine iodide as substrate measured over 60 secs by Ellman's method. Put shortly: (§3)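 Secreted, non-purified recombinant enzyme in growth medium, tested as enzyme source. Ellman assay at 30 °C in 0.1 M phosphate buffer pH 7.4 with 0.2 mM DTNB and 1 mM acetylthiocholine iodide; A412 followed over 60 s. Compound (100 mM DMSO stock) tested at eight concentrations, maximum 1 mM. Activity set relative to eight uninhibited controls per plate; IC50 from three-parameter variable-slope fit; 2-3 independent replicates.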

The nature of experiment [5]: Selectivity ratio of IC50 for recombinant human AChE expressed in HEK293F cells to IC50 for recombinant full length Anopheles gambiae AChE1 expressed in baculovirus-infected Sf9 insect cells. Put shortly:
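Ratio of the hAChE IC50 divided by the higher of the AgAChE1 or AaAChE1 IC50. Each IC50 came from an Ellman assay (1 mM acetylthiocholine, 0.2 mM DTNB, pH 7.4, 30 °C) with eight concentrations up to 1 mM, using 2-3 replicates.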

Experiment [6] deals with Aedes aegypti. Kind of experiment: Inhibition of recombinant full length Aedes aegypti AChE1 expressed in baculovirus-infected Sf9 insect cells at 1 mM using acetylthiocholine iodide as substrate measured over 60 secs by Ellman's method. Put shortly:
as §3

In experiment [7] the target is Acetylcholinesterase (Anopheles gambiae) (UniProt Q869C3). The experiment is described as §1.
For experiment [8] the target is unchanged. Kind of experiment: Inhibition of recombinant full length Anopheles gambiae AChE1 expressed in baculovirus-infected Sf9 insect cells at 1 mM using acetylthiocholine iodide as substrate measured over 60 secs by Ellman's method. In a few lines: as §3
For experiment [9], the system named is Aedes aegypti. The description is as §2. In a few lines: as §3

Bounds are passed on as bounds.

For the compound `S=C(NCCN1CCOCC1)Nc1cccc(Cl)c1`, the IC50 at Acetylcholinesterase [1] is greater than 200 µM; at Acetylcholinesterase [2] it was 68 µM; on Acetylcholinesterase [3], greater than 200 µM; in experiment [4], 53 µM. In addition, the Ratio IC50 in [5] is greater than 3.

As for `COc1cc(NC(=S)NCCN2CCOCC2)ccc1Cl`, the 50% inhibitory concentration (IC50) (at Acetylcholinesterase [1]; on Acetylcholinesterase [2]; on Acetylcholinesterase [3]; in [4]) was greater than 200 µM each time.

As to `CC1CCN(CCNC(=S)Nc2cccc(Cl)c2)CC1`, the IC50 (on Acetylcholinesterase [1]; at Acetylcholinesterase [2]; on Acetylcholinesterase [3]; in experiment [4]) was greater than 200 µM each time.

Consider `COc1ccc(NC(S)=NCCN2CCC(C)CC2)cc1Cl`, for which the inhibition was 90% in the experiment on Aedes aegypti [6], “Dose-dependent effect” in [7], 90% in experiment [8] and “Dose-dependent effect” with Aedes aegypti [9]. In addition, the IC50 at Acetylcholinesterase [1] was 24 µM; on Acetylcholinesterase [2] it was 0.96 µM; at Acetylcholinesterase [3] it was 12 µM; in [4], 0.63 µM. Moreover, in experiment [5], the Ratio IC50 amounted to 13.

Turning to `NS(=O)(=O)c1ccc(NC(=S)NCCN2CCCCC2)cc1`, the inhibition is 70% with Aedes aegypti [6], “Dose-dependent effect” in experiment [7], 70% in [8] and “Dose-dependent effect” in the experiment with Aedes aegypti [9]. Also, the IC50 at Acetylcholinesterase [1] came to 33 µM; at Acetylcholinesterase [2], 7.8 µM; at Acetylcholinesterase [3], 90 µM; in [4], 5.5 µM. Besides, in [5], the Ratio IC50 turned out to be 12.

`COc1ccc(NC(=S)NCCN(C)C)cc1Cl`: the half-maximal inhibitory concentration (IC50) is 17 µM on Acetylcholinesterase [1], 18 µM on Acetylcholinesterase [2], 46 µM on Acetylcholinesterase [3] and 16 µM in experiment [4]. Further, the Ratio IC50 in [5] stood at 3.

`FC(F)(F)c1ccc(NC(=S)NCCN2CCCCC2)cc1`: the IC50 (at Acetylcholinesterase [1]; on Acetylcholinesterase [2]; on Acetylcholinesterase [3]; in [4]) was greater than 200 µM each time.

As for `CN(C)CCNC(=S)Nc1ccccc1Cl`, the IC50 on Acetylcholinesterase [1] is greater than 200 µM; on Acetylcholinesterase [2] it was 17 µM; on Acetylcholinesterase [3], greater than 200 µM; in experiment [4], 14 µM.

`COc1ccc(NC(S)=NCCN2CCC(C)CC2)cc1`: the half-inhibitory concentration (IC50) (on Acetylcholinesterase [1]; at Acetylcholinesterase [2]; at Acetylcholinesterase [3]; in experiment [4]) was greater than 200 µM each time.
